KDM4C inh = inhibitors of GASC-1 (KDM4C) histone demethylase, primary screen, biochemical, single concentration HTS; GST-KDM4C 2-372, H3K9me3 peptide, LANCE TR-FRET; 0.15% of 96,000 active; Lysine-specific demethylase 4C (Homo sapiens), Q9H3R0; inhibition, % at 12.5 µM; AID 720574, 2013;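 active means mean replicate inhibition above about 25%, with at least 55% of replicates also reaching it, limit read from the data, passing the limit was not always enough; inconclusive means only one of those two conditions met; inactive means neither condition met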
Target sequence (Q9H3R0 2-372 limits assumed): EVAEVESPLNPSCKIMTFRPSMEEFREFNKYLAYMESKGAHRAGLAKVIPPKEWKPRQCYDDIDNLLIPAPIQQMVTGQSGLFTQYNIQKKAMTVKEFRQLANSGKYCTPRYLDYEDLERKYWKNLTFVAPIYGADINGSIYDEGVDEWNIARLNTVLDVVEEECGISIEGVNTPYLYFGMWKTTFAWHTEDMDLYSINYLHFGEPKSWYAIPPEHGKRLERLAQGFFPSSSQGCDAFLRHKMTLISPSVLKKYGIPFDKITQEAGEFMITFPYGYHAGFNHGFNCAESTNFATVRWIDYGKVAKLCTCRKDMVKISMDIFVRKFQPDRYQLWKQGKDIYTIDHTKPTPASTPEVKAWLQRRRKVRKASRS
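System: N-terminal GST-fused human GASC-1 (KDM4C) fragment, residues 2-372; amount: enzyme final amount 10 nM; incubation: reaction 30 min RT, detection step 1 h RT; medium: HEPES buffer, pH 7.5, plus ascorbate; technique: LANCE TR-FRET, Eu antibody, ULight-streptavidin, EDTA, ex 340 nm, em 618/671 nm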
T cruzi growth-1 = T. cruzi intracellular proliferation inhibitors, primary screen, cell-based, beta-gal Tulahuen parasites, NIH3T3 host, luminescence; T. cruzi beta-gal in NIH3T3, GalScreen luminescence, 90 h; inhibition, % at 8.34 µM; AID 624255, 2012; 5.9% of 77,000 active;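 active means mean inhibition above about 93%, with at least 55% of replicates each passing it, limit read from the data, passing the limit was not always enough; inconclusive means only one of those two conditions holds; inactive means neither condition holds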
IDH1 mut inh = inhibitors of IDH1 R132H reductase, primary screen, biochemical, plate reader, single point; inhibition, % at 10 µM; AID 624101, 2012; diaphorase/resazurin fluorescence, 60 min; 0.18% of 70,000 active; Isocitrate dehydrogenase [NADP] cytoplasmic (Homo sapiens), O75874; in the data active means inhibition above about 34%; inconclusive means no clear call, values can overlap the other calls; inactive means below about 11%
T cruzi growth-2 = T. cruzi intracellular proliferation inhibitors, confirmation, cell-based, NIH3T3 host, beta-gal parasite, luminescence, cherry-pick | shares compounds with T cruzi growth-1 | T. cruzi beta-gal in NIH3T3, GalScreen luminescence, 90 h | inhibition, % at 8.35 µM | 72% of 5,600 active | AID 651739, 2012;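 active means mean replicate inhibition above about 95% and at least 55% of replicates individually reaching it, limit read from the data; inconclusive means only one of the two criteria is met; inactive means neither criterion is met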
T cruzi growth-3 = inhibitors of intracellular T. cruzi replication, confirmation, NIH3T3 host cells, beta-gal parasites, cherry-pick, set 2. AID 651740, 2012. T. cruzi beta-gal in NIH3T3, GalScreen luminescence, 90 h. 21% of 5,600 active. inhibition, % at 2.09 µM. shares compounds with T cruzi growth-1;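 active means mean inhibition above about 95%, with at least 55% of replicates also reaching it, limit read from the data; inconclusive means meets just one of the two conditions; inactive means meets neither condition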
NIH3T3 tox = cytotoxicity in mouse NIH/3T3 fibroblasts, confirmation, cytotoxicity control for T. cruzi proliferation inhibitor project, cell-based, cherry-pick, single point | shares compounds with T cruzi growth-1 | NIH/3T3 viability, CellTiter-Glo ATP luminescence, 90 h | cytotoxicity (signal decrease), % at 8.35 µM | 14% of 5,600 active | AID 651742, 2012;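 active means mean signal decrease across replicates above about 35% based on untreated-well scatter, with enough replicates individually passing, limit read from the data; inconclusive means no rule stated though some were filed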
NIH3T3 tox 2 = NIH/3T3 fibroblast cytotoxicity, confirmation, cytotoxicity control, cell-based, cherry-pick, single point, set 2; shares compounds with T cruzi growth-1; NIH/3T3 viability, CellTiter-Glo ATP luminescence, 90 h; 56% of 5,600 active; inhibition, % at 24.9 µM; AID 651744, 2012;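 active means mean loss of cell viability signal at or above a set limit, and enough replicates individually reaching it; inconclusive means meets only the mean limit or only the replicate share; inactive means meets neither condition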
Of the large screens only hits and unclear results are named; the others gave an inactive call (follow-up assays come after a bar, where shown); ! = not active in a repeat. The entries come from a sample that favours hits as a whole.

C[C@@H]1CN([C@@H](C)CO)C(=O)c2cc(C#Cc3cccc(F)c3)cnc2O[C@H]1CN(C)C(=O)C1CCCCC1	T cruzi growth-1 117! | T cruzi growth-2 105 | T cruzi growth-3 inactive | NIH3T3 tox inactive | NIH3T3 tox 2 92
O=C(N[C@@H]1CC[C@@H](CCn2cc(-c3ccccn3)nn2)O[C@H]1CO)c1ccncc1	none
C[C@H]1CN([C@@H](C)CO)S(=O)(=O)c2ccc(C#CCC3CCCC3)cc2O[C@@H]1CN(C)C(=O)CC1CC1	T cruzi growth-1 121 (no result: KDM4C inh) | T cruzi growth-2 103 | T cruzi growth-3 113 | NIH3T3 tox inactive | NIH3T3 tox 2 105
C[C@H](CO)N1C[C@H](C)[C@@H](CN(C)C(=O)Cc2ccncc2)Oc2cc(C#CC3CC3)ccc2S1(=O)=O	T cruzi growth-1 97.5, IDH1 mut inh inconclusive | T cruzi growth-2 101.9 | T cruzi growth-3 inactive | NIH3T3 tox inactive | NIH3T3 tox 2 inactive
O=C(c1ccc(F)cc1)N1CC(=O)N2[C@H](CO)[C@H](c3ccc(-c4cccnc4)cc3)[C@H]2C1	none (no result: T cruzi growth-1, IDH1 mut inh)
COCC(=O)N1CC[C@H]2[C@H](CO)Nc3ccc(-c4ccc(C#N)cc4)cc3[C@H]21	none (no result: IDH1 mut inh)
C[C@H](CO)N1C[C@H](C)[C@@H](CN(C)C(=O)Nc2ccc(C(F)(F)F)cc2)OCCCC[C@H](C)Oc2ccc(NS(=O)(=O)c3ccc(Cl)cc3)cc2C1=O	none
C[C@@H]1CCCCO[C@H](CN(C)Cc2ccc(C(=O)O)cc2)[C@H](C)CN([C@H](C)CO)C(=O)c2cc(NC(=O)Nc3ccc(C(F)(F)F)cc3)ccc2O1	none (no result: IDH1 mut inh)
COc1ccc(NC(=O)Nc2ccc3c(c2)C(=O)N([C@H](C)CO)C[C@@H](C)[C@H](CN(C)Cc2ccc4c(c2)OCO4)OCCCC[C@H](C)O3)cc1	none
CO[C@H](CN(C)Cc1cc(F)ccc1F)[C@H](C)CN([C@@H](C)CO)S(=O)(=O)c1ccc(F)cc1	none
C[C@H](CO)N1C[C@H](C)[C@H](CN(C)Cc2ccccc2)Oc2ccc(NS(=O)(=O)c3ccc(F)cc3)cc2CC1=O	none
CC(C)C#Cc1ccc2c(c1)O[C@H](CN(C)C(=O)c1ccccc1)[C@@H](C)CN([C@H](C)CO)S2(=O)=O	T cruzi growth-1 115 | T cruzi growth-2 105 | T cruzi growth-3 inactive | NIH3T3 tox inactive | NIH3T3 tox 2 30
Cc1ccccc1-c1ccc([C@@H]2[C@H](CO)N3CCCCN(C(=O)Nc4ccc(F)cc4)C[C@@H]23)cc1	T cruzi growth-1 103 (no result: IDH1 mut inh) | T cruzi growth-2 inactive | T cruzi growth-3 107 | NIH3T3 tox 117 | NIH3T3 tox 2 103
COc1ccc(S(=O)(=O)N2C[C@H](O)COC[C@H]3O[C@H](CC(=O)NCCCN(C)C)CC[C@@H]32)cc1	none (no result: IDH1 mut inh)
Cc1ccccc1S(=O)(=O)N1CCCCN2[C@H](C1)[C@H](c1ccc(-c3ccccc3)cc1)[C@@H]2CO	T cruzi growth-1 107 (no result: KDM4C inh, IDH1 mut inh) | T cruzi growth-2 102 | T cruzi growth-3 inactive | NIH3T3 tox inactive | NIH3T3 tox 2 48
C[C@H](CO)N1C[C@H](C)[C@H](CN(C)S(=O)(=O)c2ccccc2F)Oc2cc(-c3ccncc3)ccc2S1(=O)=O	none (no result: T cruzi growth-1)
C[C@H](CO)N1C[C@H](C)[C@H](CN(C)C(=O)Nc2ccc(C(F)(F)F)cc2)Oc2c(cccc2N(C)C)C1=O	T cruzi growth-1 96 | T cruzi growth-2 inactive | T cruzi growth-3 inactive | NIH3T3 tox inactive | NIH3T3 tox 2 inactive
C[C@H]1CN([C@@H](C)CO)C(=O)CCCn2cc(nn2)CO[C@H]1CN(C)Cc1ccc2c(c1)OCCO2	none

Source: PubChem
